Source: ChEMBL document CHEMBL4428071 (J Med Chem, 2016)
Calls of active or inactive are those of the source. No cut-off for these calls is given here.

Tests used:
[1] = target: T1, Mast/stem cell growth factor receptor Kit (Homo sapiens, UniProt P10721); test: Inhibition of TEL-fused cKIT (unknown origin) expressed in mouse BA/F3 cells assessed as cell growth inhibition after 72 hrs by cell titer-glo assay; format: cell-based
[2] = test system: Mast/stem cell growth factor receptor Kit (Homo sapiens), P10721 [T670I]; test: Inhibition of TEL-fused cKIT T670I mutant (unknown origin) expressed in mouse BA/F3 cells assessed as cell growth inhibition after 72 hrs by cell titer-glo assay; format: cell-based
Mast/stem cell growth factor receptor Kit (Homo sapiens), P10721 [T670I], sequence (P10721 whole entry T670I, the tested form may be a part): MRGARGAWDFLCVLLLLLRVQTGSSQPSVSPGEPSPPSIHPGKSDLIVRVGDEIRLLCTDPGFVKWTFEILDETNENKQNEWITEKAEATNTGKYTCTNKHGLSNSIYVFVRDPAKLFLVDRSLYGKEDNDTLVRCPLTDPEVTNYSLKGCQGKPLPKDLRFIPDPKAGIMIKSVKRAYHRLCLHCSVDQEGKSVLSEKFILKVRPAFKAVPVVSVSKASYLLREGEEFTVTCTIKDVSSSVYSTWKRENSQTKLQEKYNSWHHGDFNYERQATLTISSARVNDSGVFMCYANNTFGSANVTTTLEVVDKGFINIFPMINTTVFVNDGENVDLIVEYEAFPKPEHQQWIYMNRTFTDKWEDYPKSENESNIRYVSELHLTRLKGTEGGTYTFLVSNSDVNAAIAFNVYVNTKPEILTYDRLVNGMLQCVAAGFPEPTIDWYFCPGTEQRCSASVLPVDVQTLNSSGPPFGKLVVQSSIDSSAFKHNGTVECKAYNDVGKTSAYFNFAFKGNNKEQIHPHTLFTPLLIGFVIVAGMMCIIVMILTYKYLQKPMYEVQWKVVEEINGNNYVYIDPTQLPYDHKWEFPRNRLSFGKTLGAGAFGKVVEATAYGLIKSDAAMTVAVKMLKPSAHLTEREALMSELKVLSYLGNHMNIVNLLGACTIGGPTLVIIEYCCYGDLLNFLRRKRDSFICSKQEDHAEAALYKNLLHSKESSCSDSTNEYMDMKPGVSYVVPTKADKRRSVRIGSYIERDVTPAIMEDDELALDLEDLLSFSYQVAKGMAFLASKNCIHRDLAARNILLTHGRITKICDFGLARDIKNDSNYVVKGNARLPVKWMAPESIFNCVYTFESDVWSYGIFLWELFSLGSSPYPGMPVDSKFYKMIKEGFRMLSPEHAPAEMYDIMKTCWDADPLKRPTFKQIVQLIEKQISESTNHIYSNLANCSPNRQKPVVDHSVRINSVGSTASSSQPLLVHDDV
How it was run: (§1)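 Cells seeded at 3000 per well and exposed to serial compound dilutions for 72 h. Viability read by CellTiter-Glo luminescence and normalised to DMSO controls; mean of three independent measurements. BaF3 lines kept IL-3-free in RPMI 1640/10% FBS after retroviral transduction and puromycin selection. GIST lines grown in DMEM/10% FBS.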

[3] = Cytotoxicity mouse BA/F3 cells assessed as cell growth inhibition after 72 hrs by cell titer-glo assay; format: cell-based, BaF3; how it was run: as §1
Homo sapiens = species on record: Homo sapiens; test: Inhibition of TEL-fused cKIT L567P mutant (unknown origin) expressed in mouse BA/F3 cells assessed as cell growth inhibition after 72 hrs by cell titer-glo assay; format: cell-based; how it was run: as §1
[4] = test system: Mast/stem cell growth factor receptor Kit (Homo sapiens), P10721 [V654A]; test: Inhibition of TEL-fused cKIT V654A mutant (unknown origin) expressed in mouse BA/F3 cells assessed as cell growth inhibition after 72 hrs by cell titer-glo assay; format: cell-based; how it was run: as §1
Mast/stem cell growth factor receptor Kit (Homo sapiens), P10721 [V654A], sequence (P10721 whole entry V654A, the tested form may be a part): as the sequence (P10721 whole entry T670I, the tested form may be a part) above, with V654A, I670T counted along it

[5] = test system: Mast/stem cell growth factor receptor Kit (Homo sapiens), P10721 [N822K]; test: Inhibition of TEL-fused cKIT N822K mutant (unknown origin) expressed in mouse BA/F3 cells assessed as cell growth inhibition after 72 hrs by cell titer-glo assay; format: cell-based; how it was run: as §1
Mast/stem cell growth factor receptor Kit (Homo sapiens), P10721 [N822K], sequence (P10721 whole entry N822K, the tested form may be a part): as the sequence (P10721 whole entry T670I, the tested form may be a part) above, with I670T, N822K counted along it

[6] = test system: Mast/stem cell growth factor receptor Kit (Homo sapiens), P10721 [D816V]; test: Inhibition of TEL-fused cKIT D816V mutant (unknown origin) expressed in mouse BA/F3 cells assessed as cell growth inhibition after 72 hrs by cell titer-glo assay; format: cell-based; how it was run: as §1
Mast/stem cell growth factor receptor Kit (Homo sapiens), P10721 [D816V], sequence (P10721 whole entry D816V, the tested form may be a part): as the sequence (P10721 whole entry T670I, the tested form may be a part) above, with I670T, D816V counted along it

[7] = test system: Mast/stem cell growth factor receptor Kit (Homo sapiens), P10721 [V559D,V654A]; test: Inhibition of TEL-fused cKIT V559D/V654A double mutant (unknown origin) expressed in mouse BA/F3 cells assessed as cell growth inhibition after 72 hrs by cell titer-glo assay; format: cell-based; how it was run: as §1
Mast/stem cell growth factor receptor Kit (Homo sapiens), P10721 [V559D,V654A], sequence (P10721 whole entry V559D/V654A, the tested form may be a part): as the sequence (P10721 whole entry T670I, the tested form may be a part) above, with V559D, V654A, I670T counted along it

[8] = test system: Mast/stem cell growth factor receptor Kit (Homo sapiens), P10721 [T670I]; test: Inhibition of […] cKIT T670I mutant in human GIST-5R cells assessed as cell growth inhibition after 72 hrs by cell titer-glo assay; format: cell-based
[9] = test system: Mast/stem cell growth factor receptor Kit (Homo sapiens), P10721 [T670I]; conditions: 1 uM
[10] = test system: Mast/stem cell growth factor receptor Kit (Homo sapiens), P10721 [T670I]; conditions: 1 uM; remark: listed apart in the source
[11] = test system: Mast/stem cell growth factor receptor Kit (Homo sapiens), P10721 [T670I]; conditions: 1 uM; remark: listed apart in the source
[12] = test system: Mast/stem cell growth factor receptor Kit (Homo sapiens), P10721 [T670I]; conditions: 1 uM; remark: listed apart in the source
[13] = test system: Mast/stem cell growth factor receptor Kit (Homo sapiens), P10721 [T670I]; conditions: 1 uM; remark: listed apart in the source
[14] = test system: Mast/stem cell growth factor receptor Kit (Homo sapiens), P10721 [T670I]; conditions: 1 uM; remark: listed apart in the source
[15] = test system: Mast/stem cell growth factor receptor Kit (Homo sapiens), P10721 [V559D,T670I]; test: Inhibition of TEL-fused cKIT T670I/V559D double mutant (unknown origin) expressed in mouse BA/F3 cells assessed as cell growth inhibition after 72 hrs by cell titer-glo assay; format: cell-based; how it was run: as §1
Mast/stem cell growth factor receptor Kit (Homo sapiens), P10721 [V559D,T670I], sequence (P10721 whole entry V559D/T670I, the tested form may be a part): as the sequence (P10721 whole entry T670I, the tested form may be a part) above, with V559D counted along it

[16] = target: T1, Mast/stem cell growth factor receptor Kit; test: Inhibition of wild type cKIT in human GIST-T1 cells assessed as cell growth inhibition after 72 hrs by cell titer-glo assay; format: cell-based
How it was run: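 GIST-T1 cells (cKIT wt) grown in DMEM with 10% FBS and 1% penicillin/streptomycin at 37 °C, 5% CO2. Viability read by CellTiter-Glo luminescence and normalized to DMSO controls. GI50 taken from the mean of three independent measurements.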

T1 sequence (P10721 whole entry, the tested form may be a part): as the sequence (P10721 whole entry T670I, the tested form may be a part) above, with I670T counted along it

Structure (SMILES)	GI50 [1]	GI50 [2]	GI50 at 72 h [3]	further results
CCC(=O)Nc1ccc(N2CCC(NC(=O)Nc3cccc(Oc4ccnc5cc(OC)c(OC)cc45)c3)CC2)c(C(F)(F)F)c1	0.34 µM	> 10 µM	> 10 µM	–
COc1cc2nccc(Oc3cccc(NC(=O)Nc4ccc(N5CCC(NC(=O)CCN6CCCCC6)CC5)c(C(F)(F)F)c4)c3)c2cc1OC	0.44 µM	0.26 µM	7.6 µM	–
COc1cc2nccc(Oc3cccc(NC(=O)Nc4ccc(N5CCC(NC(=O)CN6CCCC(C)C6)CC5)c(C(F)(F)F)c4)c3)c2cc1OC (configuration not stated)	0.33 µM	0.2 µM	0.87 µM	–
COc1cc2nccc(Oc3cccc(NC(=O)Nc4ccc(N5CCC(NC(=O)CN)CC5)c(C(F)(F)F)c4)c3)c2cc1OC	0.13 µM	0.581 µM	5 µM	–
CCC(=O)NC1CCN(c2ccc(NC(=O)C3(C(=O)Nc4cccc(Oc5ccnc6cc(OC)c(OC)cc56)c4)CC3)cc2C(F)(F)F)CC1	> 10 µM	> 10 µM	> 10 µM	–
COc1cc2nccc(Oc3cccc(NC(=O)Nc4ccc(N5CCC(NS(C)(=O)=O)CC5)c(C(F)(F)F)c4)c3)c2cc1OC	3.9 µM	3.8 µM	> 10 µM	–
COc1cc2nccc(Oc3cccc(NC(=O)Nc4ccc(N5CCC(NC(=O)C6CCCN(C(=O)OC(C)(C)C)C6)CC5)c(C(F)(F)F)c4)c3)c2cc1OC (configuration not stated)	0.13 µM	0.17 µM	0.51 µM	–
CCS(=O)(=O)NC1CCN(c2ccc(NC(=O)Nc3cccc(Oc4ccnc5cc(OC)c(OC)cc45)c3)cc2C(F)(F)F)CC1	0.034 µM	0.33 µM	6.2 µM	–
COc1cc2nccc(Oc3cccc(NC(=O)Nc4ccc(N5CCC(NC(=O)C6CCN(C)CC6)CC5)c(C(F)(F)F)c4)c3)c2cc1OC	0.16 µM	0.081 µM	1.7 µM	–
COc1cc2nccc(Oc3cccc(NC(=O)Nc4ccc(N5CCC(NC(=O)C6CCN(C(C)=O)CC6)CC5)c(C(F)(F)F)c4)c3)c2cc1OC	0.059 µM	0.23 µM	3.4 µM	–
COc1cc2nccc(Oc3cccc(NC(=O)Nc4ccc(N5CCC(NC(=O)C6CCNC(C)C6)CC5)c(C(F)(F)F)c4)c3)c2cc1OC (configuration not stated)	0.46 µM	0.65 µM	4 µM	–
CCC(=O)NC1CCN(c2ccc(NC(=O)Nc3cccc(Oc4ccnc5cc(OC)c(OC)cc45)c3)cc2)CC1	> 10 µM	> 10 µM	> 10 µM	–
COc1cc2nccc(Oc3cccc(NC(=O)Nc4ccc(N5CCC(NC(=O)CN(C)C)CC5)c(C(F)(F)F)c4)c3)c2cc1OC	0.038 µM	0.053 µM	2.9 µM	–
COc1cc2nccc(Oc3cccc(NC(=O)Nc4ccc(N5CCC(NC(=O)C6CCN(C(=O)C7CC7)CC6)CC5)c(C(F)(F)F)c4)c3)c2cc1OC	0.13 µM	0.12 µM	0.8 µM	–
Cc1ccc(NC(=O)c2ccc(CN3CCN(C)CC3)cc2)cc1Nc1nccc(-c2cccnc2)n1 [IMATINIB]	–	9.6 µM	> 10 µM	GI50 (Homo sapiens): 0.01 µM; GI50 [4]: 0.7 µM; GI50 [5]: 0.36 µM; GI50 [6]: > 10 µM; GI50 [7]: 0.7 µM; GI50 [8]: 8.3 µM; inhibition [9]: inactive; inhibition [10]: inactive; inhibition [11]: inactive; inhibition [12]: inactive; inhibition [13]: inactive; inhibition [14]: inactive
COc1cc2nccc(Oc3cccc(NC(=O)Nc4ccc(N5CCC(NC(=O)CN6CCCCC6)CC5)c(C(F)(F)F)c4)c3)c2cc1OC	0.12 µM	0.037 µM	0.48 µM	–

Structure (SMILES)	GI50 [1]	GI50 [2]	GI50 at 72 h [3]	further results
CCN(CC)CCNC(=O)c1c(C)[nH]c(/C=C2\C(=O)Nc3ccc(F)cc32)c1C [SUNITINIB]	–	0.005 µM	1.6 µM	GI50 (Homo sapiens): 0.003 µM; GI50 [4]: 0.006 µM; GI50 [6]: 0.42 µM; GI50 [15]: 0.007 µM; GI50 [7]: 0.006 µM; GI50 [16]: 0.005 µM
CCC(=O)NC1CCCN(c2ccc(NC(=O)Nc3cccc(Oc4ccnc5cc(OC)c(OC)cc45)c3)cc2C(F)(F)F)C1 (configuration not stated)	0.28 µM	0.92 µM	1.31 µM	–
COc1cc2nccc(Oc3cccc(NC(=O)Nc4ccc(N5CCC(NC(=O)CCC6CCCCN6C)CC5)c(C(F)(F)F)c4)c3)c2cc1OC (configuration not stated)	0.19 µM	0.2 µM	1.2 µM	–
COc1cc2nccc(Oc3cccc(NC(=O)Nc4ccc(N5CCC(CNC(=O)CCC6CCCCN6C)CC5)c(C(F)(F)F)c4)c3)c2cc1OC (configuration not stated)	0.25 µM	0.46 µM	4.4 µM	–
COc1cc2nccc(Oc3cccc(NC(=O)Nc4ccc(N5CCC(NC(=O)CCN6CCOCC6)CC5)c(C(F)(F)F)c4)c3)c2cc1OC	0.042 µM	0.059 µM	3.6 µM	–
COc1cc2nccc(Oc3cccc(NC(=O)Nc4ccc(N5CCC(NC(C)=O)CC5)c(C(F)(F)F)c4)c3)c2cc1OC	0.11 µM	0.046 µM	7.1 µM	–
COc1cc2nccc(Oc3cccc(NC(=O)Nc4ccc(N5CCC(NC(=O)CC(C)(C)C)CC5)c(C(F)(F)F)c4)c3)c2cc1OC	0.43 µM	0.34 µM	> 10 µM	–
CCN1CCC(C(=O)NC2CCN(c3ccc(NC(=O)Nc4cccc(Oc5ccnc6cc(OC)c(OC)cc56)c4)cc3C(F)(F)F)CC2)CC1	0.039 µM	0.087 µM	1.3 µM	–
COc1cc2nccc(Oc3cccc(NC(=O)Nc4ccc(N5CCC(NC(=O)C6CCOCC6)CC5)c(C(F)(F)F)c4)c3)c2cc1OC	0.087 µM	0.083 µM	2.9 µM	–
CCCS(=O)(=O)NC1CCN(c2ccc(NC(=O)Nc3cccc(Oc4ccnc5cc(OC)c(OC)cc45)c3)cc2C(F)(F)F)CC1	0.059 µM	0.95 µM	4.23 µM	–
COc1cc2nccc(Oc3cccc(NC(=O)Nc4ccc(N5CCC(NS(=O)(=O)C6CC6)CC5)c(C(F)(F)F)c4)c3)c2cc1OC	0.14 µM	0.063 µM	1.9 µM	–
COc1cc2nccc(Oc3cccc(NC(=O)Nc4ccc(N5CCC(NC(=O)C6=CCCCC6)CC5)c(C(F)(F)F)c4)c3)c2cc1OC	0.76 µM	0.76 µM	1.1 µM	–
CCC(=O)NC1CCN(c2ccc(NC(=O)Nc3cccc(Oc4ccnc5cc(OC)c(OC)cc45)c3)cc2C(F)(F)F)CC1	0.12 µM	0.071 µM	1.5 µM	–
CCC(=O)NC1CCN(c2ccc(C(=O)Nc3cccc(Oc4ccnc5cc(OC)c(OC)cc45)c3)cc2C(F)(F)F)CC1	0.4 µM	2.7 µM	> 10 µM	–
COc1cc2nccc(Oc3cccc(NC(=O)Nc4ccc(N5CCC(NC(=O)C(C)N)CC5)c(C(F)(F)F)c4)c3)c2cc1OC (single isomer, unassigned)	0.12 µM	0.48 µM	3 µM	–
COc1cc2nccc(Oc3cccc(NC(=O)Nc4ccc(N5CCC(NC(=O)c6cccnc6)CC5)c(C(F)(F)F)c4)c3)c2cc1OC	0.02 µM	0.321 µM	7 µM	–
